Source: ChEMBL document CHEMBL1255409, “In vitro activity of ceftaroline against 623 diverse strains of anaerobic bacteria” (2010)

Key:
Bacteroides fragilis = assay: Antimicrobial activity against Bacteroides fragilis spp. under anaerobic conditions after 44 hrs by CLSI-M11-47 protocol based agar dilution method; format: functional
In short: (§1)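 Reference agar dilution per CLSI M11-A7 with plates made on test day. Clinical isolates were stored at −70°C in 20% skim milk, subcultured twice, and 48-h cell paste was suspended in brucella broth to 0.5 McFarland. About 10^5 CFU/spot was applied with a Steers replicator. Plates were incubated 44 h at 37°C anaerobically. MIC was the lowest concentration giving complete inhibition or marked growth reduction versus the drug-free control.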

Prevotella buccae = assay: Antimicrobial activity against Prevotella buccae under anaerobic conditions after 44 hrs by CLSI-M11-47 protocol based agar dilution method; format: functional; details: Segatella buccae
In short: (§2)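 Clinical isolates were stored at −70°C in 20% skim milk and identified phenotypically or by partial 16S rRNA sequencing. Each strain was subcultured twice from frozen stock. Cell paste from 48-h cultures was suspended in brucella broth to a 0.5 McFarland standard. About 10^5 CFU per spot were applied by Steers replicator to agar dilution plates prepared on the day of testing. Plates were incubated 44 h at 37°C in an anaerobic chamber. MIC was taken as the lowest concentration giving complete inhibition or marked reduction of growth versus the drug-free control.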

Prevotella intermedia = assay: Antimicrobial activity against Prevotella intermedia under anaerobic conditions after 44 hrs by CLSI-M11-47 protocol based agar dilution method; format: functional; in short: as §2
Prevotella bergensis = assay: Antimicrobial activity against Prevotella bergensis under anaerobic conditions after 44 hrs by CLSI-M11-47 protocol based agar dilution method; format: functional; details: Hallella bergensis; in short: as §2
Prevotella oris = assay: Antimicrobial activity against Prevotella oris under anaerobic conditions after 44 hrs by CLSI-M11-47 protocol based agar dilution method; format: functional; details: Segatella oris; in short: as §2
Fusobacterium nucleatum = assay: Antimicrobial activity against Fusobacterium nucleatum under anaerobic conditions after 44 hrs by CLSI-M11-47 protocol based agar dilution method; format: functional; in short: as §2
Veillonella = assay: Antimicrobial activity against Veillonella spp. under anaerobic conditions after 44 hrs by CLSI-M11-47 protocol based agar dilution method; format: functional; in short: as §2
Finegoldia magna = assay: Antimicrobial activity against Finegoldia magna under anaerobic conditions after 44 hrs by CLSI-M11-47 protocol based agar dilution method; format: functional; in short: as §1
Anaerococcus murdochii = assay: Antimicrobial activity against Anaerococcus murdochii under anaerobic conditions after 44 hrs by CLSI-M11-47 protocol based agar dilution method; format: functional; in short: as §1
Anaerococcus vaginalis = assay: Antimicrobial activity against Anaerococcus vaginalis under anaerobic conditions after 44 hrs by CLSI-M11-47 protocol based agar dilution method; format: functional; in short: as §1
Anaerococcus = assay: Antimicrobial activity against Anaerococcus sp. under anaerobic conditions after 44 hrs by CLSI-M11-47 protocol based agar dilution method; format: functional; in short: as §1
Peptoniphilus lacrimalis = assay: Antimicrobial activity against Peptoniphilus lacrimalis under anaerobic conditions after 44 hrs by CLSI-M11-47 protocol based agar dilution method; format: functional; in short: as §2
Actinomyces israelii = assay: Antimicrobial activity against Actinomyces israelii under anaerobic conditions after 44 hrs by CLSI-M11-47 protocol based agar dilution method; format: functional; in short: as §1
Schaalia meyeri = assay: Antimicrobial activity against Actinomyces meyeri under anaerobic conditions after 44 hrs by CLSI-M11-47 protocol based agar dilution method; format: functional; in short: as §1
[1] = test system: Actinomyces neuii subsp. anitratus; assay: Antimicrobial activity against Actinomyces neuii subsp. anitratus under anaerobic conditions after 44 hrs by CLSI-M11-47 protocol based agar dilution method; format: functional, Winkia neuii subsp. anitrata; details: Winkia neuii; in short: as §1
Schaalia odontolytica = assay: Antimicrobial activity against Actinomyces odontolyticus under anaerobic conditions after 44 hrs by CLSI-M11-47 protocol based agar dilution method; format: functional; in short: as §1
Propionibacterium avidum = assay: Antimicrobial activity against Propionibacterium avidum under anaerobic conditions after 44 hrs by CLSI-M11-47 protocol based agar dilution method; format: functional; details: Cutibacterium avidum; in short: as §2
Eggerthella lenta = assay: Antimicrobial activity against Eggerthella lenta under anaerobic conditions after 44 hrs by CLSI-M11-47 protocol based agar dilution method; format: functional; in short: as §1
Atopobium parvulum = assay: Antimicrobial activity against Atopobium parvulum under anaerobic conditions after 44 hrs by CLSI-M11-47 protocol based agar dilution method; format: functional; details: Lancefieldella parvula; in short: as §1
Eubacterium contortum = assay: Antimicrobial activity against Eubacterium contortum under anaerobic conditions after 44 hrs by CLSI-M11-47 protocol based agar dilution method; format: functional; details: Faecalicatena contorta; in short: as §1
Eubacterium cylindroides = assay: Antimicrobial activity against Eubacterium cylindroides under anaerobic conditions after 44 hrs by CLSI-M11-47 protocol based agar dilution method; format: functional; details: Faecalitalea cylindroides; in short: as §1
Eubacterium saburreum = assay: Antimicrobial activity against Eubacterium saburreum under anaerobic conditions after 44 hrs by CLSI-M11-47 protocol based agar dilution method; format: functional; details: Lachnoanaerobaculum saburreum; in short: as §1
Mogibacterium timidum = assay: Antimicrobial activity against Mogibacterium timidum under anaerobic conditions after 44 hrs by CLSI-M11-47 protocol based agar dilution method; format: functional; in short: as §2
Slackia exigua = assay: Antimicrobial activity against Slackia exigua under anaerobic conditions after 44 hrs by CLSI-M11-47 protocol based agar dilution method; format: functional; in short: as §2
Thomasclavelia ramosa = assay: Antimicrobial activity against Clostridium ramosum under anaerobic conditions after 44 hrs by CLSI-M11-47 protocol based agar dilution method; format: functional; in short: as §1
[Clostridium] innocuum = Antimicrobial activity against Clostridium […] under anaerobic conditions after 44 hrs by CLSI-M11-47 protocol based agar dilution method; format: functional; in short: as §1
Clostridium hathewayi = assay: Antimicrobial activity against Clostridium hathewayi under anaerobic conditions after 44 hrs by CLSI-M11-47 protocol based agar dilution method; format: functional; details: Hungatella hathewayi; in short: as §1
Clostridioides difficile = assay: Antimicrobial activity against Clostridium difficile under anaerobic conditions after 44 hrs by CLSI-M11-47 protocol based agar dilution method; format: functional; in short: as §1
Clostridium glycolicum = assay: Antimicrobial activity against Clostridium glycolicum under anaerobic conditions after 44 hrs by CLSI-M11-47 protocol based agar dilution method; format: functional; details: Terrisporobacter glycolicus; in short: as §1
[2] = test system: Clostridium paraputrificum; assay: Antimicrobial activity against Clostridium paraputrificum under anaerobic conditions after 44 hrs by CLSI-M11-47 protocol based agar dilution method; format: functional; in short: as §1
Lacrimispora sphenoides = assay: Antimicrobial activity against Clostridium sphenoides under anaerobic conditions after 44 hrs by CLSI-M11-47 protocol based agar dilution method; format: functional; in short: as §1
Eubacterium limosum = assay: Antimicrobial activity against Eubacterium limosum under anaerobic conditions after 44 hrs by CLSI-M11-47 protocol based agar dilution method; format: functional; in short: as §1

CO/N=C(\C(=O)N[C@@H]1C(=O)N2C(C(=O)O)=C(CSc3nc(=O)c(O)nn3C)CS[C@H]12)c1csc(N)n1 [CEFTRIAXONE]
64 µg/mL: MIC90 (Prevotella buccae) | MIC90 (Clostridioides difficile) | MIC90 (Clostridium glycolicum) | MIC90 [2] | MIC90 (Lacrimispora sphenoides)
2 µg/mL: MIC90 (Atopobium parvulum) | MIC90 (Eubacterium contortum) | MIC90 (Eubacterium cylindroides) | MIC90 (Eubacterium saburreum) | MIC90 (Mogibacterium timidum) | MIC90 (Slackia exigua) | MIC50 (Clostridioides difficile) | MIC50 (Clostridium glycolicum) | MIC50 [2] | MIC50 (Lacrimispora sphenoides) | MIC90 (Eubacterium limosum)
1 µg/mL: MIC50 (Prevotella intermedia) | MIC50 (Prevotella bergensis) | MIC50 (Prevotella oris)
0.125 µg/mL: MIC50 (Fusobacterium nucleatum) | MIC50 (Actinomyces israelii) | MIC50 (Schaalia meyeri) | MIC50 [1] | MIC50 (Schaalia odontolytica)
4 µg/mL: MIC50 (Veillonella) | MIC50 (Finegoldia magna) | MIC50 (Clostridium hathewayi)
0.25 µg/mL: MIC50 (Prevotella buccae) | MIC50 (Anaerococcus murdochii) | MIC50 (Anaerococcus vaginalis) | MIC50 (Anaerococcus) | MIC50 (Peptoniphilus lacrimalis) | MIC50 (Propionibacterium avidum) | MIC50 (Thomasclavelia ramosa)
0.5 µg/mL: MIC90 (Fusobacterium nucleatum) | MIC90 (Actinomyces israelii) | MIC90 (Schaalia meyeri) | MIC90 [1] | MIC90 (Schaalia odontolytica) | MIC90 (Propionibacterium avidum) | MIC50 (Atopobium parvulum) | MIC50 (Eubacterium contortum) | MIC50 (Eubacterium cylindroides) | MIC50 (Eubacterium saburreum) | MIC50 (Mogibacterium timidum) | MIC50 (Slackia exigua) | MIC90 (Thomasclavelia ramosa) | MIC50 (Eubacterium limosum)
16 µg/mL: MIC90 (Prevotella intermedia) | MIC90 (Anaerococcus murdochii) | MIC90 (Anaerococcus vaginalis) | MIC90 (Anaerococcus) | MIC90 (Peptoniphilus lacrimalis) | MIC90 ([Clostridium] innocuum)
32 µg/mL: MIC90 (Clostridium hathewayi)
8 µg/mL: MIC90 (Prevotella bergensis) | MIC90 (Prevotella oris) | MIC90 (Veillonella) | MIC90 (Finegoldia magna) | MIC50 ([Clostridium] innocuum)
> 64 µg/mL: MIC50 (Bacteroides fragilis) | MIC90 (Bacteroides fragilis) | MIC50 (Eggerthella lenta) | MIC90 (Eggerthella lenta)
